{"source": "ChEMBL document CHEMBL4033794", "about": "“Discovery of Trifluoromethyl Glycol Carbamates as Potent and Selective Covalent Monoacylglycerol Lipase (MAGL) Inhibitors for Treatment of Neuroinflammation” (J Med Chem, 2018)", "key": {"[1]": {"experiment": "Lipophilicity, log D of the compound by HPLC analysis", "assay_type": "physicochemical", "summary_of_the_method": "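LogD determined by an HPLC-based (eLogD) method.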"}, "[2]": {"experiment": "Intrinsic clearance in human hepatocytes", "assay_type": "ADME, cell-based, Hepatocyte", "settings": "read-out: CLH", "summary_of_the_method": "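Substrate depletion in cryopreserved human hepatocytes; scaled intrinsic clearance in mL/min/kg.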"}, "[3]": {"experiment": "Volume of distribution in Beagle dog at 1 mg/kg, iv administered via cephalic vein measured up to 24 hrs post dose by HPLC-MS/MS analysis", "assay_type": "ADME, organism-based, Canis lupus familiaris", "settings": "in vivo", "summary_of_the_method": "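Fasted male beagles (n = 2), fed ~4 h post-dose, given 1 mg/kg IV bolus via cephalic vein in 3% DMA/10% Solutol HS15/10% Miglyol/77% of 20% SBECD, 0.5 mL/kg. Jugular blood pre-dose and 0.083–24 h; plasma HPLC-MS/MS; non-compartmental analysis.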"}}, "data": [{"smiles": "O=C(O[C@H](CO)C(F)(F)F)N1C[C@@H]2[C@H](C1)[C@H]2c1ccn(-c2ccc(F)cc2)n1", "values": [{"measurement": "logD", "setting": "[1]", "value": 3.8}, {"measurement": "CLint scaled", "setting": "[2]", "value": 52, "unit": "mL/min/kg"}, {"measurement": "Vd", "setting": "[3]", "value": 1.6, "unit": "L/kg"}]}]}
